We go through two molecules from ChEMBL document CHEMBL3085721, “Nonhydrolyzable ATP analogues as selective inhibitors of human NPP1: a combined computational/experimental study” (J Med Chem, 2013).

SMILES strings stand for the structures.

This experiment has as its target T1, Ectonucleotide pyrophosphatase/phosphodiesterase family member 3 (Homo sapiens) (UniProt O14638).
T1 sequence (whole entry): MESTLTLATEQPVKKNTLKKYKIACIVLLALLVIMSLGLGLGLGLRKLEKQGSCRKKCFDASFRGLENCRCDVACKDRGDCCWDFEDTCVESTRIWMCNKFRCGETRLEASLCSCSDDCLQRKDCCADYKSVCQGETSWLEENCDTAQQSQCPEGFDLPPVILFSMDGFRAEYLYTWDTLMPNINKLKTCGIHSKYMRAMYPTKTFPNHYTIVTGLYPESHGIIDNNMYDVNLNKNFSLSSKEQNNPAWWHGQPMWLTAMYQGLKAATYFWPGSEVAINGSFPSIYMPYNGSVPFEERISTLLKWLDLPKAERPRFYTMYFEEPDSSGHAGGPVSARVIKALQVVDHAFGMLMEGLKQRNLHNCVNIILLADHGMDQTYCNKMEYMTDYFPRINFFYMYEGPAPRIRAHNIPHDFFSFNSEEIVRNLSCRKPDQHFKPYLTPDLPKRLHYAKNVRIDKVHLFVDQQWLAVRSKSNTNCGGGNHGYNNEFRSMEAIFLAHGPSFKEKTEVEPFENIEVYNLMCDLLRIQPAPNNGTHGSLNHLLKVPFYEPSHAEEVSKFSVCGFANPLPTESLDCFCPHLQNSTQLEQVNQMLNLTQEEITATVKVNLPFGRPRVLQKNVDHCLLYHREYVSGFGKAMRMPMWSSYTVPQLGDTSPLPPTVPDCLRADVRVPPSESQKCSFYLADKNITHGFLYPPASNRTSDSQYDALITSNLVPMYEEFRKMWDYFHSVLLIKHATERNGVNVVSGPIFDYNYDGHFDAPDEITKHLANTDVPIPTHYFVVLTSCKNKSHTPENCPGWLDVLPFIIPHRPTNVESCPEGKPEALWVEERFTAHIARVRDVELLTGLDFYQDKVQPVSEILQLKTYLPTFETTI
The experiment is described as follows: Inhibition of human NPP3 expressed in COS7 cells assessed as production of p-nitrophenol using pnp-TMP as the substrate preincubated at 100 uM for 3 mins before substrate addition measured after 15 mins […]. The note with it: COS-7. Type of experiment: cell-based. The essentials:
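Crude extracts of COS-7 cells transiently transfected with human NPP1 or NPP3, preincubated 3 min at 37 °C in 1 mM CaCl2, 140 mM NaCl, 5 mM KCl, 50 mM Tris pH 8.5 with analogue at 100 μM. Reaction started with 100 μM pnp-TMP; p-nitrophenol at 410 nm after 15 min. Activity without analogue set as 100%. Mean ± SD of 3−6 experiments in triplicate.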

What is called inhibition is how much of the control response was suppressed. For `B[P@@](=O)(OC[C@H]1O[C@@H](n2cnc3c(N)nc(SC)nc32)[C@H](O)[C@@H]1O)OP(=O)(O)C(F)(F)P(=O)(O)O`, the inhibition was 50%.

In the case of `CSc1nc(N)c2ncn([C@@H]3O[C@H](COP(=O)(O)C(F)(F)P(=O)(O)O)[C@@H](O)[C@H]3O)c2n1`, the inhibition stood at 50%.
